Screening data deposited in PubChem by Sanford-Burnham Center for Chemical Genomics.
CXCR6 block: blocks human CXCR6 beta-arrestin recruitment; O00574; CHO-K1 PathHunter CXCR6 beta-arrestin, luminescence; inhibition, % at 20 µM; actives 0.36% (n = 360,000); AID 602244; in the data active = inhibition above about 34%, passing the limit was not always enough;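 note: antagonist mode with CXCL16 agonist at 10 nM final; 0% = 10 nM CXCL16 with DMSO and 100% = unstimulated wells without agonist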
Target sequence (O00574 whole entry, looked up): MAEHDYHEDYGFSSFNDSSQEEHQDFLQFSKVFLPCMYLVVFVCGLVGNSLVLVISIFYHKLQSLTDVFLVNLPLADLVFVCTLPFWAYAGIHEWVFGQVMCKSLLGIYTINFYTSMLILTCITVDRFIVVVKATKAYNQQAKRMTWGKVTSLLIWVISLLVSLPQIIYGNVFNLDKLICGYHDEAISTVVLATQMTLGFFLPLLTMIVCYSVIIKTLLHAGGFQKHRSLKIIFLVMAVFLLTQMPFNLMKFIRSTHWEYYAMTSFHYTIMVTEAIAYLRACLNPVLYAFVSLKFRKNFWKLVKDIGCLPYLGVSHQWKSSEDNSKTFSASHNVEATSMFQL
CCR6 antag: antagonists of human CCR6 receptor. P51684. inhibition, % at 20 µM. actives 0.49% (n = 340,000). CHO-K1 CCR6 PathHunter beta-arrestin, luminescence, CCL20-stimulated;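 active = compounds whose inhibition of the agonist-driven luminescence signal at 20 µM reaches about 50%, limit read from the data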;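 note: cells stimulated with CCL20 at 14 nM final; plate controls were DMSO with CCL20 for no effect and DMSO without agonist for full effect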
APJ agonist: APJ receptor agonism. activation, % at 20 µM. actives 0.11% (n = 330,000). AID 2520. CHO-K1 APJ PathHunter beta-arrestin, luminescence; 0% DMSO wells, 100% apelin. P35414;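 active = activation more than six SD over the plate average, tested at 20 µM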;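 note: 0% = DMSO alone and 100% = apelin-13 at 10 nM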
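Incubation: overnight seeding, 90 min compound at 25 °C, 1 h detection; test system: PathHunter CHO-K1 APJ (AGTRL-1) beta-arrestin reporter cells; amount: 1000 cells/well; doses: one dose, 20 µM compound, 1% DMSO; measured by: beta-gal luminescence; measure: agonist-driven arrestin binding to APJ; benchmarks: negative DMSO alone, positive Apelin-13 at 10 nM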
EBI2 block: blocks human EBI2 receptor beta-arrestin signaling; P32249; EBI2 beta-arrestin recruitment, luminescence, 7a,25-OHC stimulated; inhibition, % at 5 µM; actives 0.81% (n = 360,000); AID 651636; in the data active = inhibition above about 38%;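 note: enzyme fragment complementation signal reports receptor beta-arrestin coupling in cells; 0% = agonist plus DMSO wells and 100% = wells without agonist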
APJ antag: APJ receptor antagonism. P35414. CHO-K1 APJ beta-arrestin complementation, luminescence. inhibition, % at 20 µM. actives 0.32% (n = 330,000). AID 2521;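 active = inhibition above about 40% at 20 µM, limit read from the data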;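 note: cells challenged with 10 nM apelin-13 agonist together with compound; plate controls were apelin-13 plus DMSO wells for no effect and DMSO wells lacking apelin-13 for full effect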
APJ antag conf: APJ receptor antagonism confirmation. inhibition, % at 20 µM. AID 2766. actives 66% (n = 950). APJ beta-arrestin recruitment, luminescence, antagonist mode. shares compounds with APJ antag; in the data active = inhibition above about 50%
* hit, by the source's call. Sampled rows, rich in hits. Any-hit rate of the full collection: about 1.5%.

For COc1cc(/C=C2\SC(=S)N(NC(=O)c3cccnc3)C2=O)ccc1O the results were CXCR6 block 36.0, CCR6 antag 49.4, APJ agonist -7.1, EBI2 block 5.9, APJ antag 42.1* and APJ antag conf 95.3*.
Screening CCCCN1C(=O)C(CC(=O)NC2CCCCC2)CC(C(=O)N2CCCCCC2)=C1C (stereo not given) returned CXCR6 block 0.2 and EBI2 block -0.7.
Screening Cc1ccc(NC(=O)CCC(=O)OCC(=O)c2ccc(Oc3ccc([N+](=O)[O-])cc3)cc2)cc1 returned CXCR6 block 6.0, CCR6 antag 7.5, APJ agonist -3.1, EBI2 block 6.3 and APJ antag 12.1.
`CS(=O)(=O)Nc1ccc2c(c1)[C@H]1C[C@H](CC(=O)NCc3ccccc3)O[C@H](CO)[C@H]1O2` gave CXCR6 block -1.3 and EBI2 block -6.3.
For CCCCCOC(=O)c1c(N)n(CCOC)c2nc3ccccc3nc12 the results were CXCR6 block 7.8, CCR6 antag 9.3, APJ agonist -11.1, EBI2 block 11.3, APJ antag 43.5* and APJ antag conf -3.1.
For Oc1c(C(c2ccccc2Cl)N2CCCC2)ccc2cccnc12 (stereo not given) the results were CXCR6 block 23.8, CCR6 antag 43.3, APJ agonist -6.6, EBI2 block 50.9*, APJ antag 56.4* and APJ antag conf 55.9*.
`CSCCC(C(=O)NC1CCCC1)n1c(C2CC2)nc2ccccc21` (stereo not given) gave EBI2 block 1.1.
Screening CN(C)CCNc1ncnc2c1ncn2[C@H]1CN(Cc2ccco2)C[C@@H](CO)O1 returned CXCR6 block -0.3 and EBI2 block -2.3.
For Cc1ccc(S(=O)(=O)NN=CC=CC=NNS(=O)(=O)c2ccc(C)cc2)cc1 the results were CXCR6 block 3.2 and EBI2 block 3.3.
O=C(CN1c2ccccc2Sc2ccccc21)NNC(=S)Nc1ccc(Cl)cc1 was read as CXCR6 block 14.4, CCR6 antag 28.0, APJ agonist -13.4, EBI2 block 5.3, APJ antag 51.3* and APJ antag conf 70.0*.
`CC(=O)O[C@H]1CC[C@@]2(C)C(CCC3C2CC[C@]2(C)OC(=O)CCC32)C1` (stereo not given in full) gave CXCR6 block 0.8, CCR6 antag 3.2, APJ agonist -3.4, EBI2 block 1.6 and APJ antag 4.2.
For COc1ccc(-c2c3c(nc4sc5c(=O)[nH]c(C)nc5c24)CCC3)cc1 the results were CXCR6 block 5.4, CCR6 antag -3.6, APJ agonist -1.8, EBI2 block 3.5 and APJ antag 6.0.
Screening Cn1cc(SCC(=O)Nc2ccc3c(c2)OCO3)c2ccccc21 returned CXCR6 block -4.2, CCR6 antag 13.1, APJ agonist -0.5, EBI2 block -0.3 and APJ antag 16.6.
`CCCc1c(-c2ccc(F)cc2F)ncn1Cc1ccccc1OC` gave CXCR6 block 13.4 and EBI2 block 14.9.
For CCOC(=O)C1=CCN(S(=O)(=O)c2ccc(Br)cc2)C1c1ccccc1 (stereo not given) the results were CXCR6 block 7.4 and EBI2 block 9.8.
Screening OC1CN=C2CCCc3c2n(c2ccc(Cl)cc32)C1 (stereo not given) returned CXCR6 block 52.1*, CCR6 antag 67.9*, APJ agonist -11.4, EBI2 block 18.0, APJ antag 61.3* and APJ antag conf 100.6*.
O=C(N[C@@H]1CC[C@@H](CCNS(=O)(=O)c2ccc(Cl)cc2)O[C@@H]1CO)c1cccnc1 was read as EBI2 block -6.9.
CCOc1cc(/C=C2/SC(=S)N(Cc3ccccc3)C2=O)ccc1O was read as CXCR6 block 42.9*, CCR6 antag 54.0*, APJ agonist -8.0, EBI2 block 23.7, APJ antag 45.9* and APJ antag conf 87.5*.
O=C(CCCC(=O)Nc1cccc(Br)c1)N/N=C/c1cc([N+](=O)[O-])ccc1O was read as CXCR6 block 37.7, CCR6 antag 43.1, APJ agonist -20.5, EBI2 block 13.6, APJ antag 48.7* and APJ antag conf 71.5*.
CCOC(=O)CC1(C)Oc2ccccc2N1S(=O)(=O)c1ccc(C)cc1 (stereo not given) was read as EBI2 block 5.1.
`Cc1ccc(NC(=O)CN2C(=O)N/C(=C/c3ccc(C)o3)C2=O)cc1` gave CXCR6 block 29.5, CCR6 antag -7.3, APJ agonist -4.4, EBI2 block 4.9, APJ antag 42.5* and APJ antag conf 27.8.
Screening Cc1nn(CCC(=O)NNC(=S)Nc2ccc([N+](=O)[O-])cc2)c(C)c1[N+](=O)[O-] returned CXCR6 block 32.8, CCR6 antag 30.3, APJ agonist -6.3, EBI2 block 7.0, APJ antag 48.9* and APJ antag conf 87.4*.
For Cc1cc(N=O)c(C)cc1O the results were CXCR6 block -0.5 and EBI2 block 6.9.
Screening CN(CCCC(=O)O)c1ccc(N=Nc2ccc([N+](=O)[O-])cc2)cc1 returned CXCR6 block 55.8*, CCR6 antag 64.6*, APJ agonist -9.8, EBI2 block 5.6, APJ antag 45.7* and APJ antag conf 89.1*.
COc1cccc(/C=C2\CC(C)Cc3c2nc2ccccc2c3C(=O)O)c1OC (stereo not given) was read as CXCR6 block -3.2, CCR6 antag 9.9, APJ agonist -1.1, EBI2 block -4.1, APJ antag 48.7* and APJ antag conf -18.0.
Screening O=C(C1=C(O)C(=O)N(CCN2CCOCC2)C1c1ccco1)c1cc2ccccc2o1 (stereo not given) returned CXCR6 block 25.7, CCR6 antag 14.2, APJ agonist -24.4, EBI2 block 10.2, APJ antag 50.2* and APJ antag conf 41.3.
`COc1ccc(C(=O)Nc2cccc(OC)c2)cc1` gave CXCR6 block -0.7, CCR6 antag 7.5, APJ agonist 2.5, EBI2 block 10.7 and APJ antag -11.0.
S=C(NNC(=S)Nc1ccc(Cl)cc1)NNc1ccccc1 was read as CXCR6 block 22.4 and EBI2 block 32.1.
For Cc1ccc(C(=O)COC(=O)c2ccncc2)cc1[N+](=O)[O-] the results were CXCR6 block 8.3, CCR6 antag 38.5, APJ agonist -6.3, EBI2 block -5.6, APJ antag 46.0* and APJ antag conf 69.9*.
